ChEMBL document CHEMBL4346672, “Antimicrobial and KPC/AmpC inhibitory activity of functionalized benzosiloxaboroles” (Eur J Med Chem, 2019)
Values after ≈ are worked out from the molar mass of the structure shown. Active and inactive are the calls of the source. No cut-off for these calls is given here.

Legend:
Staphylococcus aureus [1] = assay: Antibacterial activity against Staphylococcus aureus ATCC 6538P assessed as diameter of zone inhibition measured after 18 hrs by CLSI disc diffusion method; type: functional
Summary of the method: (§1)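 Disc diffusion on Mueller-Hinton II agar. Compounds dissolved in DMSO. Strains stored at -80 °C and subcultured twice on tryptic soy agar before testing. Inhibition zones read after 35 °C, 18 h.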

Pseudomonas aeruginosa [2] = assay: Antibacterial activity against Pseudomonas aeruginosa ATCC 27853 measured after 18 hrs by CLSI broth dilution method; type: functional; settings: ATCC 27853, 18 h
Summary of the method: (§2)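 Broth MIC in Mueller-Hinton II broth following CLSI, compounds dissolved in DMSO. Strains subcultured twice on tryptic soy agar before testing. Growth read after 35 °C, 18 h.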

Serratia marcescens = assay: Antibacterial activity against Serratia marcescens ATCC 13880 measured after 18 hrs by CLSI broth dilution method; type: functional; settings: ATCC 13880, 18 h; summary of the method: as §2
[3] = Dissociation constant, pKa1 of compound in 0.1 M NaOH by potentiometric analysis; type: physicochemical
Candida albicans [4] = assay: Antifungal activity against Candida albicans ATCC 90028 assessed as decrease in fungal cell growth at 0.78 to 12.5 mg/L incubated for 24 hrs by CLSI broth dilution method; type: functional; settings: ATCC 90028, 24 h
Summary of the method: (§3)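 Yeast broth dilution in RPMI 1640 with 2% glucose, compounds in DMSO. Yeasts pre-grown on Sabouraud dextrose agar. Growth read after 35 °C, 24 h.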

[5] = tested on: Meyerozyma guilliermondii; assay: Antifungal activity against Candida guilliermondii IBA 155 assessed as decrease in fungal cell growth at 0.78 to 12.5 mg/L incubated for 24 hrs by CLSI broth dilution method; type: functional; settings: IBA 155, 24 h; summary of the method: as §3
Saccharomyces cerevisiae [6] = assay: Antifungal activity against Saccharomyces cerevisiae ATCC 9763 assessed as decrease in fungal cell growth at 0.78 to 12.5 mg/L incubated for 24 hrs by CLSI broth dilution method; type: functional; settings: ATCC 9763, 24 h
Summary of the method: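 Yeast strain subcultured on Sabouraud dextrose agar for 24–48 h at 30 °C before testing. Compounds dissolved in DMSO.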

Candida albicans [7] = assay: Antifungal activity against Candida albicans ATCC 90028 assessed as diameter of zone inhibition incubated for 24 hrs by CLSI disc diffusion method; type: functional
Summary of the method: (§4)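 Yeast disc diffusion on Mueller-Hinton agar supplemented with 2% glucose and 0.5 mg/L methylene blue. Compounds in DMSO. Yeasts subcultured on Sabouraud dextrose agar before testing. Zones read after 35 °C, 24 h.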

Candida parapsilosis = assay: Antifungal activity against Candida parapsilosis ATCC 22019 assessed as diameter of zone inhibition incubated for 24 hrs by CLSI disc diffusion method; type: functional; summary of the method: as §4
[8] = tested on: Meyerozyma guilliermondii; assay: Antifungal activity against Candida guilliermondii IBA 155 assessed as diameter of zone inhibition incubated for 24 hrs by CLSI disc diffusion method; type: functional; summary of the method: as §4
Pichia kudriavzevii = assay: Antifungal activity against Candida krusei ATCC 6258 assessed as diameter of zone inhibition incubated for 24 hrs by CLSI disc diffusion method; type: functional; summary of the method: as §4
Saccharomyces cerevisiae [9] = assay: Antifungal activity against Saccharomyces cerevisiae ATCC 9763 diameter of zone inhibition incubated for 24 hrs by CLSI disc diffusion method; type: functional
Summary of the method: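 Disc-diffusion run on Mueller-Hinton II agar with 2% glucose and 0.5 mg/L methylene blue, using compounds in DMSO. Yeast was precultured on Sabouraud dextrose agar (24–48 h, 30 °C). Zones read after 24 h at 35 °C.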

Staphylococcus aureus [10] = assay: Antibacterial activity against Staphylococcus aureus ATCC 6538P measured after 18 hrs by CLSI broth dilution method; type: functional; summary of the method: as §2
[11] = tested on: Staphylococcus epidermidis; assay: Antibacterial activity against Staphylococcus epidermidis ATCC 12228 measured after 18 hrs by CLSI broth dilution method; type: functional; settings: ATCC 12228, 18 h; summary of the method: as §2
Enterococcus faecalis = assay: Antibacterial activity against Enterococcus faecalis ATCC 29212 measured after 18 hrs by CLSI broth dilution method; type: functional; settings: ATCC 29212, 18 h; summary of the method: as §2
Enterococcus faecium = assay: Antibacterial activity against Enterococcus faecium ATCC 6057 measured after 18 hrs by CLSI broth dilution method; type: functional; settings: ATCC 6057, 18 h; summary of the method: as §2
[12] = tested on: Staphylococcus epidermidis; assay: Antibacterial activity against Staphylococcus epidermidis ATCC 12228 assessed as diameter of zone inhibition measured after 18 hrs by CLSI disc diffusion method; type: functional; summary of the method: as §1
Bacillus subtilis = assay: Antibacterial activity against Bacillus subtilis ATCC 6633 assessed as diameter of zone inhibition measured after 18 hrs by CLSI disc diffusion method; type: functional; summary of the method: as §1
Escherichia coli [13] = assay: Antibacterial activity against Escherichia coli ATCC 25922 measured after 18 hrs by CLSI broth dilution method; type: functional; settings: ATCC 25922, 18 h; summary of the method: as §2
Klebsiella pneumoniae = assay: Antibacterial activity against Klebsiella pneumoniae ATCC 13883 measured after 18 hrs by CLSI broth dilution method; type: functional; settings: ATCC 13883, 18 h; summary of the method: as §2
Proteus mirabilis = assay: Antibacterial activity against Proteus mirabilis ATCC 12453 measured after 18 hrs by CLSI broth dilution method; type: functional; settings: ATCC 12453, 18 h; summary of the method: as §2
Enterobacter cloacae [14] = assay: Antibacterial activity against Enterobacter cloacae DSM 6234 measured after 18 hrs by CLSI broth dilution method; type: functional; settings: DSM 6234, 18 h; summary of the method: as §2
[15] = tested on: Stenotrophomonas maltophilia; assay: Antibacterial activity against Stenotrophomonas maltophilia ATCC 13637 measured after 18 hrs by CLSI broth dilution method; type: functional; settings: ATCC 13637, 18 h; summary of the method: as §2
Burkholderia cepacia [16] = assay: Antibacterial activity against Burkholderia cepacia ATCC 25416 measured after 18 hrs by CLSI broth dilution method; type: functional; settings: ATCC 25416, 18 h; summary of the method: as §2
Escherichia coli [17] = assay: Antibacterial activity against Escherichia coli ATCC 25922 assessed as diameter of zone inhibition measured after 18 hrs by CLSI disc diffusion method; type: functional; summary of the method: as §1
Enterobacter cloacae [18] = assay: Antibacterial activity against Enterobacter cloacae DSM 6234 assessed as diameter of zone inhibition measured after 18 hrs by CLSI disc diffusion method; type: functional; summary of the method: as §1
Pseudomonas aeruginosa [19] = assay: Antibacterial activity against Pseudomonas aeruginosa ATCC 27853 assessed as diameter of zone inhibition measured after 18 hrs by CLSI disc diffusion method; type: functional, organism-based; summary of the method: as §1
Acinetobacter baumannii = assay: Antibacterial activity against Acinetobacter baumannii ATCC 19606 assessed as diameter of zone inhibition measured after 18 hrs by CLSI disc diffusion method; type: functional; summary of the method: as §1
[20] = tested on: Stenotrophomonas maltophilia; assay: Antibacterial activity against Stenotrophomonas maltophilia ATCC 13637 assessed as diameter of zone inhibition measured after 18 hrs by CLSI disc diffusion method; type: functional; summary of the method: as §1
Burkholderia cepacia [21] = assay: Antibacterial activity against Burkholderia cepacia ATCC 25416 assessed as diameter of zone inhibition measured after 18 hrs by CLSI disc diffusion method; type: functional; summary of the method: as §1
Escherichia coli [22] = assay: Antibacterial activity against Escherichia coli ATCC 25922 assessed as fold reduction of MIC in presence of efflux pump inhibitor PAbetaN incubated for 18 hrs by CLSI broth microdilution method; type: functional
Summary of the method: (§5)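 MICs determined with and without PAβN at 50 mg/L in Mueller-Hinton broth containing 1 mM MgSO₄. 2-fold serial dilutions per CLSI. Fold change taken from the paired MICs after 35 °C, 18 h.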

Enterobacter cloacae [23] = assay: Antibacterial activity against Enterobacter cloacae DSM 6234 assessed as fold reduction of MIC in presence of efflux pump inhibitor PAbetaN incubated for 18 hrs by broth microdilution method; type: functional; summary of the method: as §5
[24] = tested on: Stenotrophomonas maltophilia; assay: Antibacterial activity against Stenotrophomonas maltophilia ATCC 13637 assessed as fold reduction of MIC in presence of efflux pump inhibitor PAbetaN incubated for 18 hrs by broth microdilution method; type: functional; summary of the method: as §5

SMILES	diameter of the inhibition zone (DIZ) (Staphylococcus aureus [1])	MIC (Pseudomonas aeruginosa [2])	MIC (Serratia marcescens)	pKa [3]	MIC (Candida albicans [4])	MIC [5]	MIC (Saccharomyces cerevisiae [6])	diameter of the inhibition zone (DIZ) (Candida albicans [7])	diameter of the inhibition zone (DIZ) (Candida parapsilosis)	diameter of the inhibition zone (DIZ) [8]	diameter of the inhibition zone (DIZ) (Pichia kudriavzevii)	diameter of the inhibition zone (DIZ) (Saccharomyces cerevisiae [9])	MIC (Staphylococcus aureus [10])	MIC [11]	MIC (Enterococcus faecalis)	MIC (Enterococcus faecium)	diameter of the inhibition zone (DIZ) [12]	diameter of the inhibition zone (DIZ) (Bacillus subtilis)	MIC (Escherichia coli [13])	MIC (Klebsiella pneumoniae)	further results
C[Si]1(C)OB(O)c2c(F)c3c(c(F)c21)B(O)OC3	30 mm	> 400 µg/mL	400 µg/mL (≈ 1480 µM)	4.7	> 400 µg/mL	> 400 µg/mL	> 400 µg/mL	inactive	inactive	inactive	inactive	inactive	6.25 µg/mL (≈ 23.2 µM)	6.25 µg/mL (≈ 23.2 µM)	25 µg/mL (≈ 92.6 µM)	25 µg/mL (≈ 92.6 µM)	35 mm	29 mm	200 µg/mL (≈ 741 µM)	200 µg/mL (≈ 741 µM)	MIC (Proteus mirabilis): 200 µg/mL (≈ 741 µM); MIC (Enterobacter cloacae [14]): 200 µg/mL (≈ 741 µM); MIC [15]: 50 µg/mL (≈ 185 µM); MIC (Burkholderia cepacia [16]): 50 µg/mL (≈ 185 µM); diameter of the inhibition zone (DIZ) (Escherichia coli [17]): inactive; diameter of the inhibition zone (DIZ) (Enterobacter cloacae [18]): 17 mm; diameter of the inhibition zone (DIZ) (Pseudomonas aeruginosa [19]): inactive; diameter of the inhibition zone (DIZ) (Acinetobacter baumannii): 15 mm; diameter of the inhibition zone (DIZ) [20]: 15 mm; diameter of the inhibition zone (DIZ) (Burkholderia cepacia [21]): 23 mm; fold change (FC) (Escherichia coli [22]): 8; fold change (FC) (Enterobacter cloacae [23]): 8; fold change (FC) [24]: 8
C[Si]1(C)OB(O)c2cc3c(c(F)c21)COB3O	20 mm	> 400 µg/mL	> 400 µg/mL	6.3	100 µg/mL (≈ 397 µM)	400 µg/mL (≈ 1590 µM)	100 µg/mL (≈ 397 µM)	inactive	inactive	inactive	inactive	inactive	3.12 µg/mL (≈ 12.4 µM)	6.25 µg/mL (≈ 24.8 µM)	100 µg/mL (≈ 397 µM)	50 µg/mL (≈ 198 µM)	34 mm	29 mm	400 µg/mL (≈ 1590 µM)	> 400 µg/mL	MIC (Proteus mirabilis): > 400 µg/mL; MIC (Enterobacter cloacae [14]): > 400 µg/mL; MIC [15]: 200 µg/mL (≈ 794 µM); MIC (Burkholderia cepacia [16]): > 400 µg/mL; diameter of the inhibition zone (DIZ) (Escherichia coli [17]): inactive; diameter of the inhibition zone (DIZ) (Enterobacter cloacae [18]): inactive; diameter of the inhibition zone (DIZ) (Pseudomonas aeruginosa [19]): inactive; diameter of the inhibition zone (DIZ) (Acinetobacter baumannii): inactive; diameter of the inhibition zone (DIZ) [20]: 14 mm; diameter of the inhibition zone (DIZ) (Burkholderia cepacia [21]): inactive; fold change (FC) (Escherichia coli [22]): 16; fold change (FC) (Enterobacter cloacae [23]): 64; fold change (FC) [24]: 16
C[Si]1(C)OB(O)c2cc(F)c(F)cc21	34 mm	> 400 µg/mL	> 400 µg/mL	6.8	50 µg/mL (≈ 234 µM)	6.25 µg/mL (≈ 29.2 µM)	3.12 µg/mL (≈ 14.6 µM)	16 mm	18 mm	30 mm	17 mm	57 mm	50 µg/mL (≈ 234 µM)	50 µg/mL (≈ 234 µM)	400 µg/mL (≈ 1870 µM)	200 µg/mL (≈ 934 µM)	28 mm	25 mm	> 400 µg/mL	> 400 µg/mL	MIC (Proteus mirabilis): 400 µg/mL (≈ 1870 µM); MIC (Enterobacter cloacae [14]): > 400 µg/mL; MIC [15]: 400 µg/mL (≈ 1870 µM); MIC (Burkholderia cepacia [16]): > 400 µg/mL; diameter of the inhibition zone (DIZ) (Escherichia coli [17]): inactive; diameter of the inhibition zone (DIZ) (Enterobacter cloacae [18]): inactive; diameter of the inhibition zone (DIZ) (Pseudomonas aeruginosa [19]): inactive; diameter of the inhibition zone (DIZ) (Acinetobacter baumannii): inactive; diameter of the inhibition zone (DIZ) [20]: 14 mm; diameter of the inhibition zone (DIZ) (Burkholderia cepacia [21]): inactive; fold change (FC) (Escherichia coli [22]): 32; fold change (FC) (Enterobacter cloacae [23]): 32; fold change (FC) [24]: 16
